{"data": "Experimental data collected from several papers", "note": "Each line is one published result; the experiments were not run side by side."}
{"Compound": "Nc1cccc(-n2c(/C=C/c3ccc(F)cc3)nc3ccccc3c2=O)c1", "organism": "Enterococcus faecium", "assay": "microbial growth, broth dilution", "system": "NCTC7171", "quantity": "MIC", "value": "128 µg/mL"}
{"Compound": "O=c1cccc(C2CCCCC2)n1O", "organism": "Candida albicans", "assay": "microbial growth", "system": "ATCC90028", "quantity": "MIC80", "value": "1.9 µM"}
{"Compound": "COC(=O)c1cc(-c2cccc(NC(=O)Nc3cccc(Br)c3)c2)on1", "organism": "Mycobacteroides chelonae", "assay": "microbial growth, broth dilution", "system": "ATCC35752", "conditions": "48 h", "quantity": "MIC", "value": "> 64 µg/mL"}
{"Compound": "O=c1c2ccccc2nc(/C=C/c2cccc(F)c2)n1-c1cccc(O)c1", "organism": "Enterococcus faecium", "assay": "microbial growth, broth dilution", "system": "NCTC7171", "quantity": "MIC", "value": "32 µg/mL"}
{"Compound": "CCOC(=O)c1cc(-c2cccc(NC(=O)Nc3ccc(Cl)c(Cl)c3)c2)on1", "organism": "Mycobacteroides chelonae", "assay": "microbial growth, broth dilution", "system": "ATCC35752", "conditions": "48 h", "quantity": "MIC", "value": "> 64 µg/mL"}
{"Compound": "OC(Cn1cncn1)(Cn1cncn1)c1ccc(F)cc1F", "organism": "Candida albicans", "assay": "microbial killing", "quantity": "MFC", "value": "40 µM"}
{"Compound": "N#Cc1ccc(/C=C/c2nc3ccccc3c(=O)n2-c2cccc([N+](=O)[O-])c2)cc1", "organism": "Enterococcus faecium", "assay": "microbial growth, broth dilution", "system": "NCTC7171", "quantity": "MIC", "value": "> 128 µg/mL"}
{"Compound": "O=C(N/N=C/c1ccc(O)c(O)c1)c1cc2ccccc2cc1O", "organism": "Murine coronavirus", "assay": "viral replication", "quantity": "IC50", "value": "6 µM"}
{"Compound": "COC(=O)c1cc(-c2cccc(NC(=S)Nc3ccc(F)cc3F)c2)on1", "organism": "Mycobacteroides chelonae", "assay": "microbial growth, broth dilution", "system": "ATCC35752", "conditions": "48 h", "quantity": "MIC", "value": "16 µg/mL"}
{"Compound": "Cc1cc(C2CCCCC2)n(O)c(=O)c1", "organism": "Candida albicans", "assay": "microbial growth", "system": "ATCC90028", "quantity": "MIC80", "value": "1.9 µM"}
{"Compound": "Cl.O[C@]12C=C(c3nccc4c3[nH]c3ccccc34)[C@@H]3CCN(CCCC/C=C\\CC1)C[C@@]31C[C@@H]3/C=C\\CCCCN3[C@H]12", "organism": "Mycobacterium intracellulare", "assay": "microbial growth, resazurin", "system": "ATCC23068", "quantity": "IC50", "value": "0.12 µg/mL"}
{"Compound": "Cc1ccc(-c2nc3ccccc3c(=O)n2-c2cccc(O)c2)cc1", "organism": "Enterococcus faecium", "assay": "microbial growth, broth dilution", "system": "NCTC7171", "quantity": "MIC", "value": "> 128 µg/mL"}
{"Compound": "c1ccc2c(c1)CCc1ccccc1C2OCCN1CCNCC1", "organism": "Trypanosoma brucei", "assay": "parasite growth", "quantity": "EC50", "value": "9.32 µM"}
{"Compound": "O=C(Nc1cccc(Cl)c1)Nc1ncc(CCNc2ncnc3ccsc23)s1", "organism": "Plasmodium berghei", "assay": "parasite growth, luciferase", "system": "human", "conditions": "liver stage", "quantity": "IC50", "value": "4.2 µM"}
{"Compound": "COC(=O)c1cc(-c2cccc(NC(=S)Nc3ccc(Cl)cc3)c2)on1", "organism": "Mycobacteroides chelonae", "assay": "microbial growth, broth dilution", "system": "ATCC35752", "conditions": "48 h", "quantity": "MIC", "value": "> 64 µg/mL"}
{"Compound": "N#Cc1ccc(/C=C/c2nc3ccccc3c(=O)n2-c2cc[nH]n2)cc1", "organism": "Enterococcus faecium", "assay": "microbial growth, broth dilution", "system": "NCTC7171", "quantity": "MIC", "value": "> 128 µg/mL"}
{"Compound": "COC(=O)c1cc(-c2cccc(NC(=O)Nc3ccc(Cl)cc3Cl)c2)on1", "organism": "Mycobacteroides chelonae", "assay": "microbial growth, broth dilution", "system": "ATCC35752", "conditions": "48 h", "quantity": "MIC", "value": "> 64 µg/mL"}
{"Compound": "COc1cccc(Cc2cc(C)cc(=O)n2O)c1", "organism": "Candida albicans", "assay": "microbial growth", "system": "ATCC90028", "quantity": "MIC80", "value": "2.3 µM"}
{"Compound": "COC(=O)c1cc(-c2cccc(NC(=O)Nc3ccc(C)c(Cl)c3)c2)on1", "organism": "Mycobacteroides chelonae", "assay": "microbial growth, broth dilution", "system": "ATCC35752", "conditions": "48 h", "quantity": "MIC", "value": "> 64 µg/mL"}
{"Compound": "O=c1c2ccccc2nc(/C=C/c2ccccc2)n1-c1cccc(O)c1", "organism": "Enterococcus faecium", "assay": "microbial growth, broth dilution", "system": "NCTC7171", "quantity": "MIC", "value": "32 µg/mL"}
{"Compound": "CN(C)C(=O)/C(C#N)=C/c1ccc(-c2nc3cnc4[nH]ccc4c3n2C2CCCCC2)o1", "organism": "Murine coronavirus", "assay": "viral replication", "conditions": "1 µM, 10 h", "quantity": "inhibition", "value": "36%"}
